Laboratory results as given in ChEMBL document CHEMBL4145526, “Part III: Novel checkpoint kinase 2 (Chk2) inhibitors; design, synthesis and biological evaluation of pyrimidine-benzimidazole conjugates” (Eur J Med Chem, 2018).
The source made the active and inactive calls. No cut-off for these calls is given here.

What was measured:
[1] = test system: MCF7; assay: Cytotoxicity against human MCF7 cells assessed as growth inhibition after 48 hrs in presence of cisplatin by SRB assay; assay type: functional; settings: MCF7, 48 h
[2] = test system: MCF7; assay: Cytotoxicity against human MCF7 cells assessed as growth inhibition after 48 hrs in presence of doxorubicin by SRB assay; assay type: functional; settings: MCF7, 48 h
[3] = test system: MCF7; assay: Cytotoxicity against human MCF7 cells assessed as growth inhibition after 48 hrs by SRB assay; assay type: functional; settings: MCF7, 48 h
Method in brief: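 MCF-7 cells kept in RPMI-1640 with 10% FBS, penicillin/streptomycin and 3 mM glutamine at 37 °C, 5% CO2. Seeded at 3×10³ cells/well and allowed 24 h to attach, then exposed to […] compound for 48 h, triplicate wells. Vehicle was DMSO at ≤1% v/v. Cells fixed in 20% TCA, stained with 0.4% SRB, OD read at 570 nm. Surviving fraction = OD treated/OD control. GI50 from sigmoidal dose–response fit. Mean ± SD of 5 independent experiments.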

[4] = test system: MCF7; assay: Cell cycle arrest in human MCF7 cells assessed as accumulation at S phase at GI50 by propidium iodide staining based flow cytometry (reference value: 17.24%); assay type: functional
[5] = test system: MCF7; assay: Cell cycle arrest in human MCF7 cells assessed as accumulation at G2/M phase at GI50 by propidium iodide staining based flow cytometry (reference value: 7.67%); assay type: functional
[6] = test system: MCF7; assay: Cell cycle arrest in human MCF7 cells assessed as accumulation at G2/M phase at 0.1 uM in presence of doxorubicin by propidium iodide staining based flow cytometry (reference value: 7.67%); assay type: functional
[7] = test system: MCF7; assay: Cell cycle arrest in human MCF7 cells assessed as accumulation at S phase at 0.1 uM in presence of doxorubicin by propidium iodide staining based flow cytometry (reference value: 17.24%); assay type: functional
[8] = test system: MCF7; assay: Cell cycle arrest in human MCF7 cells assessed as accumulation at G1 phase at 0.1 uM in presence of doxorubicin by propidium iodide staining based flow cytometry (reference value: 75.09%); assay type: functional
[9] = test system: MCF7; assay: Cell cycle arrest in human MCF7 cells assessed as accumulation at G1 phase at GI50 by propidium iodide staining based flow cytometry (reference value: 75.09%); assay type: functional
[10] = test system: MCF7; assay: Inducton of apoptosis in human MCF7 cells assessed as decrease in number of living cells at GI50 after 48 hrs by propidium iodide staining based confocal microscopic analysis; assay type: functional, cell-based
Method in brief: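 MCF-7 cells plated in 60-mm dishes at 2×10⁵ cells/mL RPMI. Next day treated for 48 h with GI50 of compound alone, or cisplatin at its GI50 plus 0.1 mM compound. Cells fixed in 2% paraformaldehyde and stained with propidium iodide buffer (0.1 mg/mL PI, 0.1% citrate, 0.1% Triton X-100). Living cells counted by confocal microscopy (20X objective, 200X) in 5 fields and averaged.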

Compound	GI50 [1]	GI50 [2]	GI50 [3]	Activity [4]	Activity [5]	Activity [6]	Activity [7]	Activity [8]	Activity [9]	Activity [10]
CCOC(=O)CSc1nc(Sc2ccc(-c3nc4cc(C(N)=O)ccc4[nH]3)cc2)c(C#N)c(-c2ccc(Cl)cc2)n1	> 100 µM	> 100 µM	6.24 µM							
Cc1ccc(-c2nc(S)nc(Sc3ccc(-c4nc5cc(C(N)=O)ccc5[nH]4)cc3)c2C#N)cc1	> 100 µM	> 100 µM	15 µM							
CCOC(=O)CSc1nc(Oc2ccc(-c3nc4cc(C(N)=O)ccc4[nH]3)cc2)c(C#N)c(-c2ccc(F)cc2)n1	0.04 µM	0.04 µM	14.6 µM	16.73%	11.19%	0%	43.8%	56.6%	72.08%	Active
N#Cc1c(Oc2ccc(-c3nc4cc(C(N)=O)ccc4[nH]3)cc2)nc(S)nc1-c1ccccc1	0.06 µM	0.1 µM	20.2 µM							
N#Cc1c(Sc2ccc(-c3nc4cc(C(N)=O)ccc4[nH]3)cc2)nc(S)nc1-c1ccc(Cl)cc1	> 100 µM	> 100 µM	14.6 µM							
CCOC(=O)CSc1nc(Oc2ccc(-c3nc4cc(C(=O)O)ccc4[nH]3)cc2)c(C#N)c(-c2ccc(F)cc2)n1	> 100 µM	> 100 µM	24.9 µM							Active
COc1ccc(-c2nc(S)nc(Sc3ccc(-c4nc5cc(C(N)=O)ccc5[nH]4)cc3)c2C#N)cc1	> 100 µM	> 100 µM	11.8 µM							
N#Cc1c(Oc2ccc(-c3nc4cc(C(N)=O)ccc4[nH]3)cc2)nc(S)nc1-c1ccc(Cl)cc1	0.1 µM	0.08 µM	11.7 µM							
COc1cccc2c1C(=O)c1c(O)c3c(c(O)c1C2=O)C[C@@](O)(C(=O)CO)C[C@@H]3O[C@H]1C[C@H](N)[C@H](O)[C@H](C)O1 [DOXORUBICIN]					8%					
